High-throughput results deposited in PubChem by several laboratories.
PP5 inh = PP5 (human) phosphatase inhibition. actives 0.18% (n = 320,000). P53041. inhibition, % at 6.7 µM. purified PP5c, OMFP substrate fluorescence;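 active means inhibition above the campaign's mean inhibition across all tested compounds plus 3 SD, cut at about 9.5% in these data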
T cell HTS = T cell immune modulation candidate | 2C CD8+ T cell-vesicle binding, flow cytometry; stronger effect = lower value | response (vesicle binding), % at 7 µM | actives 0.068% (n = 330,000) | AID 2052;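 active means response, share of CD8 T cells binding vesicles, and their 90th percentile fluorescence all below set limits, cut at about 80% in these data, passing the limit was not always enough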;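 further: values below 100% mean blocked vesicle binding to the CD8+ T cells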
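Read-out – percent CD8+ FL2 mean versus row control · System – murine 2C transgenic CD8+ T lymphocytes · Times – 1.5 h cell–vesicle binding at 37 °C, then 20 min icy labelling · Control set – naked vesicles low, QL9 vesicles with vehicle high · Detection – cytometric PE anti-B7-1 and Alexa647 anti-CD8 signals after 1% paraformaldehyde fixation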
m5-HT2A agonist = agonists of mouse serotonin 5-HT2A receptor (HTR2A); actives 0.66% (n = 360,000); activation, % at 7.6 µM; P35363; AID 624169; CHO-K1 mHTR2A beta-arrestin complementation, luminescence; percent of 30 µM serotonin response;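 active means activation above a run cutoff, the mean activation of all tested compounds plus 3 SD, cut at about 14% in these data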
Target sequence (P35363 whole entry, looked up): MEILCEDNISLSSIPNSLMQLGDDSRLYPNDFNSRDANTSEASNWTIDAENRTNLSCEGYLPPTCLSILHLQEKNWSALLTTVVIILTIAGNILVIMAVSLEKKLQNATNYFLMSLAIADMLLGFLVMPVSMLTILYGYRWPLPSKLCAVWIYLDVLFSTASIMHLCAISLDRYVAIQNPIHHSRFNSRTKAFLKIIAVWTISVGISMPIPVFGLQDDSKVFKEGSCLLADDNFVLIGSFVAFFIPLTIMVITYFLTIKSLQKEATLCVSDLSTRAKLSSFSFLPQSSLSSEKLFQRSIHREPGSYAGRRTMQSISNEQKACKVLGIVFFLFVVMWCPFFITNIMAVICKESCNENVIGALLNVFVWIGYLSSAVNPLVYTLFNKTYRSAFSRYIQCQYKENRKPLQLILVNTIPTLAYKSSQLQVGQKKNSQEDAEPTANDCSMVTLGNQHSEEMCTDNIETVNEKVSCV
GASC-1 inh = inhibitors of human GASC-1 (JMJD2C) demethylase; Q9H3R0; GST-JMJD2C(1-420) H3K9me3 demethylation, DELFIA europium; inhibition, % at 2.35 µM; actives 0.069% (n = 330,000);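 active means more than half of a compound's replicate wells show inhibition beyond 50%, single wells judged on their own value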;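 further: signal counts dimethyl H3K9 product captured on neutravidin plate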
PP1 counter = PP1-alpha (human) inhibition in PP5 counter-screen; purified PP1alpha, OMFP fluorescence; actives 0.9% (n = 320,000); inhibition, % at 6.7 µM;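 active means inhibition above the mean inhibition of all tested compounds plus 3 SD, computed separately for each screening campaign, cut at about 15% in these data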
PP1 confirm = human PP1 phosphatase inhibition, confirmation; shares compounds with PP1 counter; purified PP1alpha, OMFP substrate fluorescence; inhibition, % at 6.7 µM; actives 52% (n = 1,900);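 active means mean PP1 inhibition above a set limit taken from the earlier primary screen, cut at about 15% in these data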
PP5 counter = counter-screen for PP1 inhibitors: human PP5 phosphatase inhibition | AID 2360 | actives 4% (n = 1,900) | inhibition, % at 6.7 µM | shares compounds with PP1 counter | purified PP5c, OMFP fluorescence;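 active means mean PP5 inhibition over triplicate wells above about 9.5% taken from the earlier PP1 screen, limit read from the data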
Numbers stand for hits; – = inactive; · = no result given. In the library only some 1.7% were active in any assay of this set; here they are far more common.

SMILES	PP5 inh	T cell HTS	m5-HT2A agonist	GASC-1 inh	PP1 counter	PP1 confirm	PP5 counter
O=C1CC(C(=O)Nc2ccc(Cl)c(Cl)c2)S/C(=N\N=C\c2ccco2)N1 (configuration not stated)	–	–	–	–	22	–	–
CCOC(=O)c1[nH]c2ccccc2c1CCCN1C(=O)c2ccccc2C1=O	–	–	–	–	32.2	25.3	–
COc1cc2ccccc2cc1C(=O)Nc1ccc2oc(=O)ccc2c1	–	–	–	–	24	–	–
COc1ccc(C2NCCc3c2[nH]c2ccccc32)cc1CSc1nc2ccccc2s1 (configuration not stated)	–	–	–	–	19	–	–
COc1cccc(/C=N/Nc2ncnc3c2ncn3Cc2ccccc2)c1O	–	–	–	–	20	27	–
COc1cccc2sc(N(CCCN(C)C)C(=O)c3ccc(S(=O)(=O)N4CCc5ccccc5C4)cc3)nc12	–	–	–	–	–	·	·
O=C(COC(=O)c1ccccc1O)Nc1cccc(S(=O)(=O)NC2=NCCCCC2)c1	–	–	–	–	–	·	·
COc1ccc(CC(=O)OCC(=O)N(C)C2CCS(=O)(=O)C2)cc1OC (configuration not stated)	–	–	–	–	–	·	·
CCOC(=O)c1cn(Cc2ccccc2)c(C(=O)OC(C)(C)C)c1O	–	–	–	–	22.5	35.9	–
CC(C)C[C@@H]1O[C@H](CCc2ccccc2)Cc2[nH]c(=S)[nH]c(=O)c21	·	·	–	·	·	·	·
Oc1c(C(Nc2ccccn2)c2ccccn2)ccc2cccnc12 (configuration not stated)	–	–	–	–	72	76	–
COc1ccc2c(c1)c(CC(=O)Nc1ccc(C(C)=O)cc1)c(C)n2C(=O)c1ccc(Cl)cc1	–	–	–	–	–	·	·
CC(=O)Oc1ccc(-c2ccc(C(=O)NCCc3ccc(S(N)(=O)=O)cc3)cc2)cc1	–	–	–	–	24.0	18.1	–
O=C(c1cccs1)C1CCCN(Cc2nc(Cc3ccccc3F)no2)C1 (configuration not stated)	–	–	–	–	–	·	·
CN(Cc1cnn(-c2ccc(F)cc2)c1)C(=O)[C@H]1O[C@@H](n2cnc3c(N)ncnc32)[C@H](O)[C@@H]1O	·	·	–	·	·	·	·
NC[C@H](Cc1ccccc1)NCCCCC1CCCCC1	–	–	–	–	–	·	·
CCOc1ccc(NCc2nnc(SCC(=O)Nc3nc(-c4ccccc4)cs3)n2-c2ccccc2)cc1	–	–	–	–	28	–	–
Cc1cc(C(=O)N2CCN(c3ccccc3)CC2)no1	–	–	–	–	27	–	–
Cc1cc(C(=O)Nc2cc(Br)ccc2O)on1	–	–	–	–	–	·	·
O=c1cc(-c2ccccc2)cc(-c2ccccc2)n1O	–	–	–	–	20	–	–
CCCCNC(=O)C1(C)CCCCN1C(=O)c1cc(-c2ccccc2)cs1 (configuration not stated)	·	·	–	·	·	·	·
COc1ccc(NC(=O)CCNC(=O)Cn2ccc3ccccc3c2=O)cc1Cl	–	–	–	–	–	·	·
O=C(CCC(=O)NCCO)NCCO	–	–	–	–	–	·	·
CCc1cccc(C)c1NC(=O)CSc1n[nH]c(N)n1	·	–	–	–	·	·	·
Cc1cc(NC(=O)COC(=O)C2CCN(C(=O)c3ccc(Cl)cc3)CC2)no1	–	–	–	–	–	·	·
SMILES	PP5 inh	T cell HTS	m5-HT2A agonist	GASC-1 inh	PP1 counter	PP1 confirm	PP5 counter
O=C(C[C@H]1C[C@H](C(=O)N2CCOCC2)[C@@]2(CCC3CCCC3)c3[nH]c4cc(-c5ccco5)ccc4c3CCN2C1=O)NCCN1CCOCC1	·	·	–	·	·	·	·
CCOC(=O)C1CCCN(C(=O)COc2ccc(C(C)(C)C)cc2)CC1 (configuration not stated)	·	·	–	·	·	·	·
COCCn1c(=O)[nH]c(=O)c2c1nc(-c1ccc(-c3ccc(Cl)cc3[N+](=O)[O-])o1)n2Cc1ccccc1	–	–	–	–	18	38	–
O=C(NNC(=O)c1cc2cc3ccccc3nc2s1)c1ccc(F)cc1	–	–	–	–	24	–	–
CCCCCCCCCCCCCCCC[N+](C)(C)CCN(Cc1ccc(OC)cc1)c1ncccn1	11	–	–	·	69	35	–
CCn1cc(C(=O)O)c(=O)c2cc(F)c(N3CCN(S(=O)(=O)c4ccc(NC(C)=O)cc4)CC3)cc21	–	–	–	–	42	32	–
CCCCCCCCCCn1c2c(c(=N)c3c1CCC3)CCC2	–	–	–	–	21	–	–
[O-]/[N+](=N\Nc1ccc(Cl)cc1)c1ccccc1	·	·	–	·	·	·	·
COc1ccc(Cc2nc3ccc(C(=O)N(C)CCc4cnn(C)c4)cc3o2)cc1OC	·	·	–	–	·	·	·
CCn1cc(C(=O)NCc2ccco2)c(=O)c2cc(S(=O)(=O)N3CCc4ccccc4C3)ccc21	–	–	–	–	19	18	–
COc1ccc(/C=N/Nc2cc(C)nc(NS(=O)(=O)c3ccc(C)cc3)n2)cc1	–	–	–	–	–	·	·
CC(C)(C)c1cc(NCCCn2ccnc2)n2ncc(-c3ccc(Cl)cc3)c2n1	10	–	–	–	38	39	–
O=C(NCc1ccccc1CN1CCCCC1)c1ccccc1N1CCCC1=O	–	–	–	–	–	·	·
O=C(c1ccc(Cn2c(=S)[nH]c3ccc(N4CCOCC4)cc3c2=O)cc1)N1CCN(c2ccc(F)cc2)CC1	–	–	–	–	18	19	–
COc1ccc(N2CCN(C(=O)c3cc(C)on3)CC2)cc1	–	–	–	–	–	·	·
CCOc1ccc(C2NC(=O)Cc3cc(OC)c(OC)cc32)cc1 (configuration not stated)	–	–	–	–	23.7	–	–
COc1ccc(-n2c(SCC(=O)Nc3cc(C)on3)nc3ccccc3c2=O)cc1Cl	–	–	–	–	–	·	·
CSCCC(NC(=O)COc1ccccc1)C(=O)N(C)CC(=O)Nc1c(C)cccc1C (configuration not stated)	–	–	–	–	21	–	–
O=C(COc1ccccc1)N1CCN(S(=O)(=O)c2ccc(Br)cc2)CC1	–	–	–	–	21.6	–	–
Cc1ccc(C2=NN(CC(=O)NCc3ccccn3)C(=O)CC2)cc1	–	–	–	–	–	·	·
C(=C/c1ccnc2nc(SC/C=C/c3ccccc3)nn12)/c1ccccc1	–	–	–	–	–	·	·
CCCC(=O)NC(c1ccccc1Cl)c1ccc2cccnc2c1O (configuration not stated)	–	–	–	–	20	–	–
Cc1ccc(SCCC(=O)NC2CC2)cc1	–	–	–	–	–	·	·
CC(OC(=O)Nc1ccccc1)C(=O)OC1CCCCC1 (configuration not stated)	·	·	–	·	·	·	·
